Compound activity: PubChem BioAssay, Broad Institute
Shown are actives, neighbours in structure and some others; about 2.5% of the full set was active somewhere.
dFosB act-1 – enhances mouse delta FosB homodimer DNA binding. purified delta FosB, TAMRA-CDK5 oligo fluorescence polarization; percent of positive-control signal above neutral wells. hit rate 0.99% among 340,000. activation, % at 25 µM. P13346. AID 493131;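 active = mean activation above about 17%, with every replicate also reaching it, limit read from the data, passing the limit was not always enough; inconclusive = only one of the two conditions met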
Target sequence (P13346 whole entry, looked up): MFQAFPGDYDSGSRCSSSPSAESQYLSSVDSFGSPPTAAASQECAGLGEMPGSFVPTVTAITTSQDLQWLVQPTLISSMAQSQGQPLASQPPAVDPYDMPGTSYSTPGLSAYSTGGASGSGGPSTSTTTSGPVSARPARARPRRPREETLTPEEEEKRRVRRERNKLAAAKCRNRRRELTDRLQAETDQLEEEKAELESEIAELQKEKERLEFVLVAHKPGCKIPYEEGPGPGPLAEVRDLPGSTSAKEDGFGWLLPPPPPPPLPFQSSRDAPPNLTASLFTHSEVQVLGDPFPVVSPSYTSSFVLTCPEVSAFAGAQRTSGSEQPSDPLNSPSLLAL
NSD2 HMT inh – blocks human histone methyltransferase NSD2 | O96028 | inhibition, % at 12.5 µM | AID 743445 | hit rate 0.54% among 310,000 | NSD2 peptide methylation, AlphaScreen, 120 min
SR-BI DiI-HDL act – activators of SR-BI mediated HDL lipid uptake; hit rate 0.096% among 320,000; CHO ldlA[mSR-BI] cells, DiI-HDL uptake fluorescence, 3 h; 100 = double the neutral-control signal; AID 504775; activation, % at 12.5 µM;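 active = mean replicate activation of at least 60% and every replicate at or above 60%; inconclusive = mean or all-replicate condition met, but not both; inactive = mean below 60% and not all replicates reaching 60%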
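Test system: SR-BI-overexpressing, LDLR-lacking CHO cells; Also added: labelled HDL, 10 µg/mL; Measured by: bottom-read cell fluorescence after medium removal, ex 550/em 595 nm; Timing: 3 h uptake period with compound, 37 °C; Buffer or medium: F12, 0.5% BSA, 25 mM HEPES; Doses: single compound concentration, delivered by pin transfer.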
CDK5 inh – inhibitors of human CDK5/p35 kinase; Recombinant CDK5/p35, ADP-Glo luminescence, 60 min; hit rate 0.01% among 330,000; AID 488839; inhibition, % at 10 µM;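 active = highest replicate inhibition of at least 50% and at least 75% of replicates reaching 50%; inconclusive = only one of the two criteria met; inactive = both criteria failed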
DYRK1A inh – Dyrk1A (rat) kinase inhibition | Q63470 | ADP-Glo luminescence, NFATc1 peptide | inhibition, % at 12.5 µM | hit rate 0.43% among 310,000 | AID 504441
SR-BI DiI inh – blocks mouse SR-BI lipid uptake from DiI-HDL | ldlA[mSR-BI] CHO cells, DiI-HDL uptake fluorescence, 3 h | inhibition, % at 12.5 µM | hit rate 0.96% among 320,000 | AID 488896;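 active = mean replicate inhibition of at least 70% and a set share of replicates each scoring 70 or more; inconclusive = meets just one of the two criteria; inactive = fails both criteria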
dFosB act-2 – activators of mouse delta FosB homodimer DNA binding; activation, % at 24.9 µM; 2,400 tested, under 10 active; shares compounds with dFosB act-1; AID 588690; purified delta FosB, TAMRA-CDK5 oligo fluorescence polarization; normalised: neutral wells 0, positive control 100;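 active = highest replicate activation at or above 34% and every replicate reaching that threshold; inconclusive = meets only one of the two criteria; inactive = meets neither criterion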;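 also: higher polarization means more probe DNA bound by delta FosB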
Of the large screens only hits and unclear results are named; the others gave an inactive call (follow-up assays come after a bar, where shown). Rule as the data show it, unless noted: active = inhibition above about 50%; inactive = the rest.

C/C(=N\NC(=O)c1nnn(-c2nonc2N)c1CSc1ccccc1)c1ccco1	dFosB act-1 38.1 | dFosB act-2 inactive
CCc1c(C)c(C#N)c2nc3ccccc3n2c1NCCN(C)C	dFosB act-1 20.9 | dFosB act-2 inactive
COC(=O)c1ccc(OCC(=O)Nc2ccsc2C(=O)OC)cc1	dFosB act-1 36 | dFosB act-2 inactive
Cc1ccc(-n2nc3c(=O)n(CC(=O)NCCc4ccc(Cl)cc4)nc(C)c3c2C)cc1	dFosB act-1 51 | dFosB act-2 inactive
Cn1cccc1C(=O)NC(=O)COC(=O)c1cc([N+](=O)[O-])ccc1Cl	none (no result: NSD2 HMT inh)
CCCCn1c(CN2C(=O)c3ccccc3C2=O)nc2ccccc2c1=O	dFosB act-1 29.6 | dFosB act-2 inactive
CCOc1cc(NC(=O)c2cccs2)c(OCC)cc1NC(=O)c1ccccn1	none
COc1cc(C(=O)OCC(=O)NCc2ccccc2)cc(NC(=O)c2ccco2)c1OC	dFosB act-1 26 | dFosB act-2 inactive
Cc1cccc(-c2nnc(SCc3cccc4ccccc34)n2-c2ccc(Cl)cc2)c1	none (no result: dFosB act-1, SR-BI DiI-HDL act, CDK5 inh, DYRK1A inh, SR-BI DiI inh)
O=C(NNC(=O)c1sc2ccccc2c1Cl)Nc1ccc(Cl)cc1	dFosB act-1 19 | dFosB act-2 inactive
O=C(COC(=O)/C=C/c1cc(Br)ccc1F)Nc1ccc2[nH]c(=O)[nH]c2c1	dFosB act-1 41 | dFosB act-2 inactive
CCOc1cc(C(=O)Nc2cc(F)ccc2C)ccc1OCC(=O)N1CCOCC1	none (no result: DYRK1A inh)
CCN1C=C(C(=O)OC)C(c2cccc(OC)c2OC)C(C(=O)OC)=C1	none (no result: DYRK1A inh)
COc1ccc(NS(=O)(=O)c2cccc(C(=O)NNC(=O)CN3C(=O)NC(C)(C)C3=O)c2)cc1	none (no result: SR-BI DiI-HDL act, SR-BI DiI inh)
Cc1ccc(C(=O)OCC(=O)Nc2cccc(Cl)c2C)c(O)c1	dFosB act-1 20 (no result: NSD2 HMT inh, SR-BI DiI-HDL act, SR-BI DiI inh) | dFosB act-2 inactive
Nc1ncnc2c1ncn2[C@@H]1O[C@H](CNCc2cn(CC(=O)NC3CC3)c3ccccc23)[C@@H](O)[C@H]1O	none (no result: NSD2 HMT inh)
Cc1noc(C)c1COC(=O)c1cccnc1Cl	none (no result: DYRK1A inh)
CC(=O)c1ccc(N2CCN(C(=O)/C=C/c3ccc4ccccc4n3)CC2)cc1	dFosB act-1 40 | dFosB act-2 inactive
COc1ccc(C(=O)Nc2ccc(/C(C)=N/NC(=O)c3ccncc3)cc2)cc1	dFosB act-1 40 | dFosB act-2 inactive
COc1ccc(C(=O)NC(=S)Nc2ccc(NC(=O)c3ccco3)cc2)cc1[N+](=O)[O-]	dFosB act-1 29.3 | dFosB act-2 inactive
NC(=O)c1nsc(C(=O)N(c2ccccc2)C(C(=O)NC2CCCCC2)c2ccc(O)cc2)c1N (stereo unspecified)	dFosB act-1 19.2 | dFosB act-2 inactive
O=C(COC(=O)c1cc(NS(=O)(=O)c2cccs2)ccc1O)Nc1ccc(F)c(F)c1F	dFosB act-1 22.0 | dFosB act-2 inactive
N/C(CC(=O)Nc1ccc(F)c(Cl)c1)=N\OC(=O)c1cccs1	dFosB act-1 23.2 | dFosB act-2 inactive
COc1ccc(OCCOC(=O)C(C)NS(=O)(=O)c2ccc(NC(C)=O)cc2)cc1 (stereo unspecified)	none
COC(=O)c1ccc2c(=O)n(Cc3ccco3)c(SCC(=O)Nc3cc(C)on3)nc2c1	dFosB act-1 25 (no result: NSD2 HMT inh) | dFosB act-2 inactive
CCN(CC)c1ccc(S(=O)(=O)Nc2cc(Cl)ccc2Cl)cc1NC(=S)NC(=O)C1CCCC1	none
COCCN(C(=O)COC(=O)COc1ccc2ccccc2c1)c1c(N)n(Cc2ccccc2)c(=O)[nH]c1=O	dFosB act-1 19 | dFosB act-2 inactive
Cc1[nH]n(-c2ccccc2)c(=O)c1C(=O)Nc1ccccc1	none
CCOc1cc(-c2nc(-c3ccncc3)no2)cc(OCC)c1OCC	none (no result: NSD2 HMT inh)
O=C(Nc1ccccc1N1CCOCC1)c1cc(-c2ccncc2)nc2ccccc12	none (no result: NSD2 HMT inh, DYRK1A inh)
C/C(=N/NC(=O)CSc1nnc(SCc2ccc(C)cc2)s1)c1cccc(O)c1	none (no result: dFosB act-1, SR-BI DiI-HDL act, CDK5 inh, DYRK1A inh, SR-BI DiI inh)
